From ChEMBL document CHEMBL4402547, “Synthesis and Pharmacological Characterization of Conformationally Restricted Retigabine Analogues as Novel Neuronal Kv7 Channel Activators” (J Med Chem, 2020)
The source made the active and inactive calls. The rule behind the calls is not given here.

Key:
[1] = Photostability of compound in pH 7.4 buffer assessed as compound degradation at 100 ug/ml incubated for 2 hrs under natural solar light-irradiation by HPLC analysis relative to control
Outline: (§1)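 DMSO solutions diluted in pH 7.4 buffer, held in 1 cm quartz cells and exposed to natural daylight. Light-shielded controls kept at 37°C in foil. Aliquots drawn at set intervals and parent compound loss measured by UHPLC: C18 column, 0.1% TFA water/acetonitrile gradient, 45°C, detection at 254 nm.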

[2] = target: T1, Potassium voltage-gated channel subfamily KQT member 2 (Homo sapiens, UniProt O43526); assay: Activation of human Kv7.2 expressed in CHO cells assessed as increase in current amplitude at 10 uM measured at holding potential of -40 mV by whole cell patch clamp electrophysiology assay relative to control; format: cell-based
T1 sequence (O43526 whole entry, the tested form may be a part): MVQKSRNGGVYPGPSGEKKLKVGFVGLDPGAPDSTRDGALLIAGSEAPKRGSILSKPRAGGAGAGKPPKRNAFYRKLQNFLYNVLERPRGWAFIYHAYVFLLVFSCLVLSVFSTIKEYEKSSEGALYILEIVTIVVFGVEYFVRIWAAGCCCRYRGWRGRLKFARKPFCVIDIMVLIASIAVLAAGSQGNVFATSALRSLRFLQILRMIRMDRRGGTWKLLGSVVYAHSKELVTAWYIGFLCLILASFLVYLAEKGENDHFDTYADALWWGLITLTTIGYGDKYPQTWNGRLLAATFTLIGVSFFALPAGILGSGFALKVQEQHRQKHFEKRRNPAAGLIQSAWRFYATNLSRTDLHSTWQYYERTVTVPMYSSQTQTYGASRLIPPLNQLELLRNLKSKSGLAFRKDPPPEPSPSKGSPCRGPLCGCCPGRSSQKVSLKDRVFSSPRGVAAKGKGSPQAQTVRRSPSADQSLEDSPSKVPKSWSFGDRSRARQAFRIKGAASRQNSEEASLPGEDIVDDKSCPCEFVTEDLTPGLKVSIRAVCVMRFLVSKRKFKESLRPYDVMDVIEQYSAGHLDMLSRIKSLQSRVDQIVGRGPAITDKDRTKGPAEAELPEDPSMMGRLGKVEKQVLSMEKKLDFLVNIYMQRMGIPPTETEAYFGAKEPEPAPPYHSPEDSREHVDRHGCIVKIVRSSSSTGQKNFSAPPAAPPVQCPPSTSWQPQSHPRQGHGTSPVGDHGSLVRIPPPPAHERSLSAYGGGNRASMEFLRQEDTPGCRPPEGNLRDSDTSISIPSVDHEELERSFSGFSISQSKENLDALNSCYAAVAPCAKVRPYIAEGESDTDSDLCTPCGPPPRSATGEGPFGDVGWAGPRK
Outline: (§2)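 CHO cells transiently co-transfected (Lipofectamine 2000, 4 μg total cDNA, EGFP marker) with human channel cDNA in pcDNA3.1, recorded 24 h later. Whole-cell patch clamp at 20–22°C, 3–5 MΩ pipettes, perfused extracellular solution pH 7.4. Held at −80 mV; 3-s ramps −80 to +20 mV ± 10 μM drug. Current at −40 mV with vs without drug expressed as ratio; ≥3 cells from ≥2 transfections, mean ± SEM.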

[3] = tested on: Potassium voltage-gated channel subfamily KQT member 2 (Homo sapiens), O43526 [F168L]; assay: Activation of ICA-insensitive human Kv7.2 F168L mutant expressed in CHO cells assessed as increase in channel current amplitude at 10 uM measured at holding potential of -40 mV by whole cell patch clamp electrophysiology assay; format: cell-based; outline: as §2
Chain of Potassium voltage-gated channel subfamily KQT member 2 (Homo sapiens), O43526 [F168L] (O43526 whole entry F168L): as the sequence (O43526 whole entry, the tested form may be a part) above, with F168L counted along it

[4] = Photostability of compound in pH 7.4 buffer assessed as compound degradation at 100 ug/ml incubated for 4 hrs under natural solar light-irradiation by HPLC analysis relative to control; outline: as §1
[5] = target: T1, Potassium voltage-gated channel subfamily KQT member 2; assay: Activation of human Kv7.2 expressed in CHO cells assessed as delta V at 10 uM by whole cell patch clamp electrophysiology assay; format: cell-based
Outline: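 Human Kv7.2 transiently expressed in CHO cells; whole-cell recordings at room temperature (20–22°C), pH 7.4 extracellular solution. 3-s ramps from −80 to +20 mV with 0.01–10 μM drug. ΔV taken as shift of the potential where current reaches 20% of peak, drug vs control, plotted against log concentration. Four-parameter logistic fit gives EC50; mean ± SD of ≥3 experiments.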

[6] = target: T2, Potassium voltage-gated channel subfamily KQT member 3 (Homo sapiens) (UniProt O43525); assay: Activation of human Kv7.3 expressed in CHO cells assessed as delta V at 30 uM by whole cell patch clamp electrophysiology assay; format: cell-based
T2 sequence (whole entry): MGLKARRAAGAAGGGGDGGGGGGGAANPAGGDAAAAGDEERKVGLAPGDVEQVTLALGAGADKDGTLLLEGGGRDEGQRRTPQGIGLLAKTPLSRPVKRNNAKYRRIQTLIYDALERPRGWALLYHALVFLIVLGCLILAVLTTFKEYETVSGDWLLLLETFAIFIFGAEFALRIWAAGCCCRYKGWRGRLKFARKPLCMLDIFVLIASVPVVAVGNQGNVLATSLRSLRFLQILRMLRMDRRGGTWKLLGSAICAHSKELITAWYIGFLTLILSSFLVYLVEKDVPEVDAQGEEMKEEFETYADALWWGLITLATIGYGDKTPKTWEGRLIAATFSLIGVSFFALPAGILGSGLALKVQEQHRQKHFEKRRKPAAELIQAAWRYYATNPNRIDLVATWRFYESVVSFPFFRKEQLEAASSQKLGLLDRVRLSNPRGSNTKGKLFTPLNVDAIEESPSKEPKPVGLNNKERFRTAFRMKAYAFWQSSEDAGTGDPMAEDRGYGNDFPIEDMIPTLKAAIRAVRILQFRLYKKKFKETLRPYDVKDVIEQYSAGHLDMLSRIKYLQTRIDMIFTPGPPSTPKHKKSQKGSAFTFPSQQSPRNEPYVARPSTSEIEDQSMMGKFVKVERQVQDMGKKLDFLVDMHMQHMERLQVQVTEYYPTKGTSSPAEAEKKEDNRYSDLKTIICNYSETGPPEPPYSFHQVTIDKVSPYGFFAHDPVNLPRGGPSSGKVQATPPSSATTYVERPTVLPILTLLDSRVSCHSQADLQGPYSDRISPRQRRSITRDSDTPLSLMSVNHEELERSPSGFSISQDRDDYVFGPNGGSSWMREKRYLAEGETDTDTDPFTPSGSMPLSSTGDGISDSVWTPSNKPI

[7] = target: T1, Potassium voltage-gated channel subfamily KQT member 2; assay: Activation of human Kv7.2 expressed in CHO cells assessed as increase in current amplitude at 10 uM measured at holding potential of 0 mV by whole cell patch clamp electrophysiology assay relative to control; format: cell-based
Outline: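 Transiently transfected CHO cells expressing human Kv7.2, whole-cell patch clamp at 20–22°C in HEPES-buffered saline pH 7.4. Cells held at −80 mV and ramped −80 to +20 mV over 3 s, before and during 10 μM drug. Ramp current at 0 mV taken as drug/control ratio; mean ± SEM of ≥3 cells, ≥2 transfections.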

[8] = Hydrophobicity of compound assessed as self aggregating property by measuring decrease in ratio between fluorescence intensity peaks at 372 nm to 383 nm at 0.7 to 100 uM by pyrene based fluorescence spectroscopic method; format: physicochemical
Outline: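 DMSO stocks diluted in 0.9% NaCl to 0.7–100 μM, residual DMSO <0.1%. Pyrene used as probe, excited at 334 nm; emission recorded 200–700 nm, ten scans summed, at 25°C. Ratio of peak I (372 nm) to peak III (383 nm) intensity plotted against concentration.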

[9] = Photostability of compound in pH 7.4 buffer assessed as compound degradation at 100 ug/ml incubated for 6 hrs under natural solar light-irradiation by HPLC analysis relative to control; outline: as §1
[10] = target: Voltage-gated potassium channel, KQT; KCNQ2(Kv7.2)/KCNQ3(Kv7.3) (Homo sapiens) (UniProt O43526+O43525); assay: Activation of human Kv7.2/Kv7.3 expressed in CHO cells assessed as delta V at 10 uM by whole cell patch clamp electrophysiology assay; format: cell-based

CCCCCCC(=O)Nc1ccc2c(ccn2Cc2ccc(C(F)(F)F)cc2)c1
Drug degradation [1]: 1.36% | Activity [2]: Active | Activity [3]: Active | Drug degradation [4]: 5.82% | Activity [5]: -29.5 mV | Activity [6]: -26.2 mV | Activity [7]: Active | Activity [8]: Active | Drug degradation [9]: 9.15% | Activity [10]: -25.4 mV

CCOC(=O)Nc1ccc(NCc2ccc(F)cc2)cc1N [EZOGABINE]
Drug degradation [1]: 9.65% | Ratio [2]: 6 | Activity [3]: Active | Drug degradation [4]: 25.2% | Activity [5]: -25.4 mV | Activity [6]: -39.9 mV | Ratio [7]: 2 | Activity [8]: Not Active | Drug degradation [9]: 43.5 to 47.3% | Activity [10]: -26.8 mV

CC(C)(C)CC(=O)Nc1ccc2c(ccn2Cc2ccc(C(F)(F)F)cc2)c1
Drug degradation [1]: 0.96% | Activity [2]: Active | Activity [3]: Active | Drug degradation [4]: 6.62% | Activity [5]: -30 mV | Activity [6]: -21.4 mV | Activity [7]: Active | Activity [8]: Active | Drug degradation [9]: 8.45% | Activity [10]: -20 mV
